Tests used:
[1] = tested on: supercoiled pSP64 plasmid DNA; assay: Relaxation of supercoiled pSP64 plasmid DNA by Fe; type: biochemical; settings: Fe(II) chelate; pSP64, 50 mM Tris-HCl pH 8.0, 25 °C, 30 min; agarose gel
How it was run: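 200 ng supercoiled pSP64 treated with freshly prepared Fe2+ (from ferrous ammonium sulfate) plus compound at 2 or 4 μM, in 50 mM Tris-HCl pH 8.0, 25 °C for 30 min. Quenched with glycerol/bromophenol blue loading buffer. Run on 1% agarose gel in 9 mM Tris-borate pH 8.3 with 320 μM Na2EDTA, 96 V for 2 h. Stained 1 h with 0.5 μg/mL ethidium bromide, destained in water, viewed under UV. Cleaved DNA given as percent of total per lane.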

[2] = tested on: DU145 human prostate cancer cells; assay: MTT cytotoxicity assay; type: cell-based; settings: 24 h incubation, four concentrations, 5% DMSO, MTT read at 560 nm
How it was run: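 DU145 cells grown in log phase in MEM with 10% FBS and 1% pen-strep. Trypsinized, seeded at 5000 cells/well and incubated 24 h. Medium replaced with compound-containing medium (5% DMSO final) for 24 h. MTT solution (5 mg/mL in PBS, pH 7.4) added for 3 h at 37 °C. Crystals dissolved in DMSO; absorbance read at 560 nm, reference 670 nm. Viability = OD560/[OD560(positive control) − OD560(negative control)], with linear fit.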

supercoiled DNA = settings: relative to BLM; cited from earlier work
[3] = tested on: SW-480 colon cancer cells; assay: Effect of GLUT1 inhibitors on internalization of BLM-Cy5**; type: cell-based; settings: pretreatment with different concentrations of inhibitor, 37 °C, 2 h, then 25 μM dye-labeled conjugate 44; 2 s exposure
How it was run: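 SW480 cells kept in RPMI 1640 with 10% FBS and 1% pen-strep at 37 °C, 5% CO2. Seeded on glass chamber slides at 5000 cells/well for 48 h. At 70% confluence, rinsed with PBS and switched to phenol-red-free RPMI. Pretreated 2 h at 37 °C with cytochalasin B or phloretin, then 25 μM Cy5-labeled conjugate for 1 h at 37 °C. PBS-washed, fixed 5 min in 4% paraformaldehyde, DAPI-mounted, imaged through Cy5 filter with 40× oil objective; cells counted.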

Compound	extent of double-strand cleavage of plasmid DNA [1]	cytotoxicity toward cultured DU145 cells (cell viability, MTT) [2]	double-strand DNA cleavage (supercoiled DNA)	potency of supercoiled DNA relaxation, fold less than for BLM (supercoiled DNA)	inhibition of BLM-Cy5** (44) binding/uptake [3]
deglycobleomycin A5 [deglycoBLM A5]	minimal double-strand cleavage of plasmid DNA	cytotoxic to DU145 cells but much less so than BLM A5	much less double-strand cleavage is apparent	2–3 fold	–
C=C1[C@@H](C)[C@H]2[C@H](Cc3ccccc3)NC(=O)[C@]23OC(=O)/C=C/[C@H](O)CCC[C@@H](C)C/C=C/[C@H]3[C@@H]1O [cytochalasin B]	–	–	–	–	substantial and dose-dependent inhibition
O=C(CCc1ccc(O)cc1)c1c(O)cc(O)cc1O [phloretin]	–	–	–	–	substantial and dose-dependent inhibition
bleomycin A5 [BLM A5]	–	the most potent of the derivatives tested	–	–	–

Reference: paper PMC4183664 (Journal of the American Chemical Society, 2014)
